Usually IC50 stands for the concentration needed to halve the response being measured.

Assay [1] addresses T1, NAD-dependent protein deacetylase sirtuin-1 (Homo sapiens, UniProt Q96EB6).
T1 sequence (Q96EB6 whole entry): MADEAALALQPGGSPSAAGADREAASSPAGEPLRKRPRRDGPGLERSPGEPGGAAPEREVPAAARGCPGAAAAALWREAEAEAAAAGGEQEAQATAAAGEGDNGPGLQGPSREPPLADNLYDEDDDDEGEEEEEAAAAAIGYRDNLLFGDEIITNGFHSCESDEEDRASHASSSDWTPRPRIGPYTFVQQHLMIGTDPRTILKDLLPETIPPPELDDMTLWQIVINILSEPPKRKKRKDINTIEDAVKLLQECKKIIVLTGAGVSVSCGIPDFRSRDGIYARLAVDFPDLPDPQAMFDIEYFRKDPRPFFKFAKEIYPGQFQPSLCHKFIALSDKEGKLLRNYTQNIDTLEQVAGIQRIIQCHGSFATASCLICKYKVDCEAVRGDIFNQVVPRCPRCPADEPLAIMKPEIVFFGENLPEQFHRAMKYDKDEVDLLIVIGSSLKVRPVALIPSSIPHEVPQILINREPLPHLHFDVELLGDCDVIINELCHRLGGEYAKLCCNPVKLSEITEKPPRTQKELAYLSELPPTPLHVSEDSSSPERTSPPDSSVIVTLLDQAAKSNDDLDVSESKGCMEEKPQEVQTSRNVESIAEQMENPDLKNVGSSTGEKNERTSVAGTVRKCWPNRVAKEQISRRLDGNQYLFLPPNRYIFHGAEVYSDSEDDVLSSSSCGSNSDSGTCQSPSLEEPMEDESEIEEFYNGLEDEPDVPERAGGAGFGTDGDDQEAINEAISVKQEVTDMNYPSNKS
Nature of the assay: Inhibition of human SIRT1 deacetylation activity using H3K9Ac as substrate preincubated for 15 mins in presence of NAD+ followed by substrate addition by HPLC analysis. In outline:
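In vitro sirtuin reaction mixture with compound at a range of concentrations. Compound was preincubated with NAD+ and the enzyme before the substrate peptide was added. IC50 taken from the concentration series.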

Assay [2] concerns the target T2, NAD-dependent protein deacetylase sirtuin-2 (Homo sapiens, UniProt Q8IXJ6).
T2 sequence (Q8IXJ6 whole entry): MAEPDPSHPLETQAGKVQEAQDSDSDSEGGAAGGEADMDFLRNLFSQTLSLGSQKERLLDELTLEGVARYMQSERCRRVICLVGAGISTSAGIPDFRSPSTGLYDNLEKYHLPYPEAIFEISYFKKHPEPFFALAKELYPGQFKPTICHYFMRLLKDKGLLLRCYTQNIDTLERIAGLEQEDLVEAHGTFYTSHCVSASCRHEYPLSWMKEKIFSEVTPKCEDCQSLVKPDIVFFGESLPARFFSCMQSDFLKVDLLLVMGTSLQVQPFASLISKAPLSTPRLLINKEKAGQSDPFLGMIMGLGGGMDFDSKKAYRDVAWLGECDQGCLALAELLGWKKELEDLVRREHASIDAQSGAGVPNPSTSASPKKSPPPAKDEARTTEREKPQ
Nature of the assay: Inhibition of human SIRT2 defatty-acylation activity using peptide substrate preincubated in presence of NAD+ followed by substrate addition by HPLC analysis. The method, boiled down:
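SIRT2 defatty-acylase reaction with compound at a range of concentrations. Compound was preincubated with NAD+ and SIRT2 before the peptide substrate was added. IC50 derived from the dose series.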

In assay [3] the target is T3, Protein cereblon/NAD-dependent protein deacetylase sirtuin-2 (Homo sapiens) (UniProt Q8IXJ6+Q96SW2). Nature of the assay: Protac activity at CRBN/SIRT2 in human MCF7 cells assessed as SIRT2 degradation at 5 to 10 uM after 48 hrs by immunoblot analysis. The note with it: dose microM 5-10, time 48.0 hrs. The class given is cell-based. In outline:
(§1)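 Cells exposed to compound at the indicated concentrations for 48 h. SIRT1, SIRT2 and SIRT3 levels were read by immunoblot.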
(A western blot detects proteins with antibodies after separation by electrophoresis.)

Assay [4] addresses T3, Protein cereblon/NAD-dependent protein deacetylase sirtuin-2 (Homo sapiens). Put plainly: Protac activity at CRBN/SIRT2 in human BT549 cells assessed as SIRT2 degradation at 5 to 10 uM after 48 hrs by immunoblot analysis. The class given is cell-based. The note with it: BT-549, dose microM 5-10, time 48.0 hrs. In outline:
as §1

Assay [5] shares this target. Put plainly: Protac activity at CRBN/SIRT2 in human MCF7 cells assessed as SIRT2 degradation at 0.5 uM after 48 hrs by immunoblot analysis. The class given is cell-based. In outline: (§2)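 MCF7 cells given a range of concentrations below and above 5 μM (0.5 to 50 μM) for 48 h; SIRT2 measured by immunoblot against vehicle-treated cells.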
Assay [6] shares this target. Nature of the assay: Protac activity at CRBN/SIRT2 in human MCF7 cells assessed as SIRT2 degradation at 10 uM by immunoblot analysis. In kind it is cell-based. The note with it: TDE = time-dependent effect. The method, boiled down: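 MCF7 cells treated at a fixed concentration (10 or 25 μM) and harvested at several incubation times; SIRT2 level read by immunoblot.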

Assay [7] shares this target. Nature of the assay: Protac activity at CRBN/SIRT2 in human MCF7 cells assessed as SIRT2 degradation at 50 uM after 48 hrs by immunoblot analysis. The class given is cell-based. In outline:
as §2

For assay [8] the target is unchanged. Put plainly: Protac activity at CRBN/SIRT2 in human MCF7 cells assessed as inhibition of SIRT2 deacetylation by measuring increase in acetylated-alpha tubulin level at 5 uM measured after 12 hrs by DAPI staining based immunofluorescence microscopic analysis. In kind it is cell-based. The method, boiled down:
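MCF7 cells treated for 12 h with 5 or 10 μM, DMSO as control. Acetyl-α-tubulin (K40) was imaged by immunofluorescence, and fluorescence intensity was quantified and normalized to vehicle.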

Assay [9] shares this target. Nature of the assay: Protac activity at CRBN/SIRT2 in human HEK293T cells stably expressing flag-tagged K-Ras4a assessed as inhibition of SIRT2 defatty-acylation at 1 uM incubated for 42 hrs followed by Alkyne-14 addition and measured after 6 hrs by immunoprecipitation based assay. The class given is cell-based. The note with it: HEK-293T. The method, boiled down:
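HEK 293T cells stably expressing Flag-K-Ras4a-G12V were treated with 1 μM compound for 42 h, then labelled with 50 μM Alk-14 for 6 h more. Flag-K-Ras4a was immunoprecipitated and a fluorescent dye attached by click chemistry. NH2OH was applied to strip cysteine fatty acylation, and lysine fatty acylation was measured by in-gel fluorescence and quantified relative to DMSO.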

The target is the same in assay [10]. Put plainly: Protac activity at CRBN/SIRT2 in human HEK293T cells stably expressing flag-tagged K-Ras4a-G12V assessed as inhibition of SIRT2 defatty-acylation at 1 uM incubated for 48 hrs by immunoblot analysis. The note with it: HEK-293T. The class given is cell-based. In outline: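 HEK 293T cells stably overexpressing Flag-tagged K-Ras4a-G12V (confirmed by pan-Ras blot) were exposed to 1 μM compound for 48 h. SIRT1, SIRT2 and SIRT3 levels were then read by immunoblot.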

Assay [11] has as its target Protein cereblon/NAD-dependent protein deacylase sirtuin-5, mitochondrial (Homo sapiens) (UniProt Q9NXA8+Q96SW2). Nature of the assay: Protac activity at CRBN/SIRT5 in human HEK293T cells assessed as abundance ratio at 5 uM incubated for 16 hrs by TMT global proteomics assay relative to DMSO. The note with it: HEK-293T. The class given is cell-based. In outline: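 HEK 293T cells were treated for 16 h. Global proteome was quantified by Tandem Mass Tag labelling. The abundance ratio of each sirtuin was taken against DMSO-treated cells.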

Molecules are shown by their SMILES. Activity calls are given as the source filed them. No cut-off for these calls is given here.

T3 sequence (Q96SW2 whole entry, looked up, one chain of several): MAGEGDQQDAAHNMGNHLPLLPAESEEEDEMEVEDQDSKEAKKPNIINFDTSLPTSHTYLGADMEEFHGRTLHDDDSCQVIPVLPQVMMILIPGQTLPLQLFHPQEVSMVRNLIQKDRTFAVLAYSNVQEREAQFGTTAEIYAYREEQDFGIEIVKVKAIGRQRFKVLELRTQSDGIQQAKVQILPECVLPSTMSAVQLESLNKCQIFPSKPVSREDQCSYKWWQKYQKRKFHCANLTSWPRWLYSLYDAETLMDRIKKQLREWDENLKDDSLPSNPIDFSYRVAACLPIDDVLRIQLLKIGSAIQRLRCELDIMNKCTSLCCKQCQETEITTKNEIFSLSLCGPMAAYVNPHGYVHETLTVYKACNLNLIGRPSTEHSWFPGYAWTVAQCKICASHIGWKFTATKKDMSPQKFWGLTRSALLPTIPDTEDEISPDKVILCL
Protein cereblon/NAD-dependent protein deacylase sirtuin-5, mitochondrial (Homo sapiens), sequence (Q96SW2 whole entry, looked up): as the sequence (Q96SW2 whole entry, looked up, one chain of several) above
Protein cereblon/NAD-dependent protein deacylase sirtuin-5, mitochondrial (Homo sapiens), sequence (Q9NXA8 whole entry, looked up): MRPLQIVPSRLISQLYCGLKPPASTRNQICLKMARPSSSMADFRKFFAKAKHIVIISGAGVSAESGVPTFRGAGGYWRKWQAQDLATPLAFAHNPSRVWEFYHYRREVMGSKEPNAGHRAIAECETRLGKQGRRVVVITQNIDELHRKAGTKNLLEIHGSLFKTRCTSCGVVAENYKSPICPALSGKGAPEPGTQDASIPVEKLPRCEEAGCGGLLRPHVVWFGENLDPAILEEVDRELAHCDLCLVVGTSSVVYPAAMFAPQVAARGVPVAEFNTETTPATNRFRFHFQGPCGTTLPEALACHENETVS

In the case of `CCCCCCCCCCCCCC(=S)NCCCC[C@H](NC(=O)CCOCCOCCOCCOCCNc1cccc2c1C(=O)N(C1CCC(=O)NC1=O)C2=O)C(=O)Nc1ccccc1` (stereo partly specified), the figures for the IC50 in [1] and in assay [2] were 41 µM and 0.11 µM, respectively. The outcome in assay [3], in assay [4], in assay [5], in assay [8], in assay [9] and in assay [10] was Active. Further, in [6], the Activity entry is “Tde”. In addition, the outcome in assay [7] and in assay [11] was inactive.
